Bioassay records deposited in PubChem BioAssay by several laboratories.
MrgX1 allo act: human MrgX1 positive allosteric modulation, primary screen; MrgX1-HEK293, Fluo-4 calcium flux, FDSS; active compounds read high; B-score at 10 µM; 310,000 compounds, 0.63% hits;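 active = plate-corrected calcium response at least 3 library SD above typical, normal starting fluorescence, not activating the receptor alone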;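 note: compound read alongside a low EC10 to EC30 dose of BAM8-22 agonist; peak minus trough fluorescence over baseline measured at the second addition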
Target sequence (Q96LB2 whole entry, looked up): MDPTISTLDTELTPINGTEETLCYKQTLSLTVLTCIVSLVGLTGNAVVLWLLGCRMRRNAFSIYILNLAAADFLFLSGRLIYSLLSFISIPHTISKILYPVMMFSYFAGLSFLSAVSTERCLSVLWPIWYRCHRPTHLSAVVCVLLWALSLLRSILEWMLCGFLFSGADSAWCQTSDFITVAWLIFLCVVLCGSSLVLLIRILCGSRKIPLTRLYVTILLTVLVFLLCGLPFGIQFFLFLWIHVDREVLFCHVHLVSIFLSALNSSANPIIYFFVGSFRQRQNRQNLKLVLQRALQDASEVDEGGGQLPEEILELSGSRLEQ
RGS4 act: potentiators or activators of RGS4. B-score at 10 µM. HEK293 M3R/inducible RGS4, carbachol calcium flux Fluo4; active compounds read low. 310,000 compounds, 0.92% hits;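 active = B-score of the integrated calcium signal more than 4 SD below the library mean, with starting fluorescence not abnormally high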;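 note: negative B-score means reduced calcium response which marks RGS4 activation or potentiation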
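Test system: HEK293 cells with stable M3R and inducible RGS4; also added: carbachol at ECmax as muscarinic agonist stimulus; schedule: dye loading 30 min 37 °C, buffer rest 30 min RT; technique: kinetic calcium fluorescence imaging with Fluo4-AM dye, 2 µM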
MrgX1 antag: human MrgX1 receptor antagonism, primary screen; Q96LB2; MRGX1-HEK293 calcium flux, Fluo-4, BAM8-22 antagonism; active compounds read low; B-score at 10 µM; 310,000 compounds, 1.3% hits; AID 588676;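 active = calcium-response B-score plate-corrected more than 3 library SD below zero, starting fluorescence within 5 deviations, no agonist response on first addition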;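 note: peak minus trough fluorescence over baseline after final BAM8-22 challenge near maximal dose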
RGS4 block: human RGS4 inhibition; HEK293 M3R/RGS4 inducible, Fluo-4 calcium flux; active compounds read high; triggered by carbachol at its EC20; 310,000 compounds, 0.45% hits; AID 463165; B-score at 10 µM; P49798;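 active = B-score, a plate-corrected calcium signal, over three deviations above library mean, with baseline fluorescence within five deviations of library mean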;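 note: RGS4 expression induced by doxycycline in cells with stable M3 receptor; B-score is computed from the integrated fluorescence ratio over baseline after carbachol; higher B-score means a larger calcium signal and so more RGS4 inhibition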
Target sequence (P49798 whole entry, looked up): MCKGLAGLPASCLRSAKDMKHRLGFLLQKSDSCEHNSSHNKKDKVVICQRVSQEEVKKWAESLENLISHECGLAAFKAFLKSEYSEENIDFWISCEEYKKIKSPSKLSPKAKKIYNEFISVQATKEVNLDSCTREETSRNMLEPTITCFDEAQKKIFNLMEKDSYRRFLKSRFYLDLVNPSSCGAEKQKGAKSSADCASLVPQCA
MrgX1 ag: activates human MrgX1 receptor signaling | MrgX1-HEK293 cells, Fluo-4 calcium fluorescence, agonist mode; active compounds read high | B-score at 10 µM | 310,000 compounds, 0.44% hits | AID 588627;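 active = calcium response B-score plate-corrected fluorescence ratio at least 3 library SD, with starting fluorescence B-score inside 5 SD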
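System: HEK293 cells stably expressing human MrgX1 receptor; Dosing: test compound in the initial addition of three; Schedule: overnight plating, then 30 min 37 °C plus 30 min room-temperature dye loading; Detection: kinetic calcium dye fluorescence, Fluo-4 NW; Controls: per-plate positive and negative controls for Z′ factor.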
PHOSPHO1 inh: blocks human PHOSPHO1 phosphatase activity. inhibition, % at 13.3 µM. recombinant PHOSPHO1, absorbance phosphatase assay. AID 1565. 290,000 compounds, 1.1% hits; in the data active = inhibition above about 60%
MrgX1 allo conf: reconfirmed allosteric activator of human MrgX1 receptor. shares compounds with MrgX1 allo act. AID 602413. 1,200 compounds, 13% hits. MrgX1-HEK293, Fluo-4 calcium fluorescence, FDSS. activation (ratio percentage), % at 10 µM;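 active = ratio at least 3 SD above the weak peptide control, stable starting fluorescence, no direct agonism earlier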;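 note: compound followed by low BAM8-22 agonist challenge near EC20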
MrgX1 ant reconf: human MrgX1 receptor antagonism, re-confirmation screen | MrgX1-HEK293, BAM8-22 calcium flux, Fluo-4; active compounds read low | shares compounds with MrgX1 antag | remaining BAM8-22 calcium response % of control (active compounds read low), % at 10 µM | 2,300 compounds, 19% hits;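 active = remaining agonist calcium response no higher than 100% minus 3 SD of agonist-only control wells, with starting fluorescence near control levels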;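 note: agonist BAM8-22 given at a near maximal EC90 to ECmax level; peak minus minimum fluorescence divided by baseline after agonist addition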
HEK293 Ca flux: counter-screen for MrgX1 antagonists: effect in parental HEK293 cells | shares compounds with MrgX1 antag | Fluo-4 calcium fluorescence, FDSS | fluorescence ratio F(max-min)/F0 at 10 µM | 4,000 compounds, 2% hits;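 active = duplicate-averaged calcium fluorescence ratio at least three times the standard deviation of buffer wells, a nonspecific response in parental cells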
HEK293 Ca counter: counter-screen for MrgX1 allosteric activators: effect in parental HEK293 cells. 4,000 compounds, 0.4% hits. parental HEK293 calcium flux, Fluo-4 fluorescence ratio; active compounds read high. shares compounds with MrgX1 antag. fluorescence ratio F(max-min)/F0 at 10 µM. AID 624114;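 active = calcium fluorescence ratio, averaged over duplicates, at least 3 SD of the buffer-well ratio, meaning a nonspecific response in receptor-free cells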;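 note: untransfected parental HEK293 lacking MrgX1 used as counterscreen for MrgX1 allosteric activators; fluorescence change taken during the second addition on a kinetic imager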
HEK293 Ca cntr2: MrgX1 activator counter-screen hit in parental HEK293 cells; AID 624115; 4,000 compounds, 8.7% hits; Fluo-4 calcium fluorescence (FDSS); active compounds read high; fluorescence ratio F(max-min)/F0 at 10 µM; shares compounds with MrgX1 antag;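 active = calcium fluorescence ratio at least three times the spread of buffer wells, meaning a non-specific response in parental cells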
Starred values were filed as active, the others as inactive; i = inactive; / = no result given. An excerpt weighted towards active compounds, which were near 4.5% of everything screened.

SMILES	MrgX1 allo act	RGS4 act	MrgX1 antag	RGS4 block	MrgX1 ag	PHOSPHO1 inh	MrgX1 allo conf	HEK293 Ca flux	HEK293 Ca counter	HEK293 Ca cntr2	others
CN(c1ccccc1)c1ccc(/C=N/NC(=O)CC#N)cc1	i	i	i	i	i	-9	/	/	/	/
COc1ccccc1CCc1nnc(CCC(=O)NC(C)Cc2cccs2)o1 (stereo not drawn)	i	i	i	i	i	22	/	/	/	/
COc1ccc(C)cc1NC(=O)C1CCN(S(=O)(=O)c2ccc3c(c2)NC(=O)CO3)CC1	7.6*	i	i	i	i	37	i	i	i	i
Cc1ccc([N+](=O)[O-])c(NC(=O)COC(=O)C2CC3CCCC(C2)C3=O)c1C (stereo not drawn)	i	i	i	i	i	43	/	/	/	/
CC12CCC(=O)N1C(C(=O)NCCN1C(=O)S/C(=C\c3ccc(F)cc3)C1=O)CS2 (stereo not drawn)	i	i	i	i	i	/	/	/	/	/
c1cc2c3c(cccc3c1)C(N1CCOCC1)=N2	i	i	i	i	i	20	/	/	/	/
Cc1cc(/C=C2/SC(=S)N(c3cccc(Cl)c3)C2=O)c(C)n1-c1cccnc1	19*	i	i	i	i	/	i	i	i	i
COC(=O)c1ccc(NC(=O)CO/N=C2\CCCc3nonc32)cc1	i	i	i	i	i	-132	/	/	/	/
Cn1nc(C(=O)N2CCN(c3ccccc3F)CC2)c2c1-c1ccccc1S(=O)(=O)C2	i	i	i	i	i	30	/	/	/	/
Cc1ccc(-c2csc(N=C(N)N)n2)cc1	7*	i	i	i	i	36	i	i	i	i
Cc1cc(-n2c(C)cc(C(=O)CSc3nc(N)cc(=O)[nH]3)c2C)no1	i	i	i	i	i	-23	/	/	/	/
CCOC(=O)c1cccc(NC(=O)CCc2ccccc2)c1	8.1*	i	i	i	i	46	i	i	i	i
O=C(O)Cc1c[nH]c2cccc(O)c12	i	i	i	i	i	40	/	/	/	/
O=C(CSc1nc(-c2ccccc2)cs1)NCCN1C(=O)CSC1=O	10*	i	i	i	i	32	i	i	i	i
CC12CCC(C(=O)Nc3nc4ccc(Br)cc4s3)(OC1=O)C2(C)C (stereo not drawn)	17*	i	i	i	i	8	6.5%*	i	i	i
Cc1cc(Cl)ccc1OC(C)C(=O)Nc1ccc(S(=O)(=O)Nc2cnc3ccccc3n2)cc1 (stereo not drawn)	7.6*	i	-6.7*	i	i	34	i	i	i	i	MrgX1 ant reconf=81%*
COc1ccc([N+](=O)[O-])cc1N(CC(=O)N1CCN(Cc2ccccc2)CC1)S(C)(=O)=O	i	i	i	i	i	18	/	/	/	/
CCCc1cc(C(=O)Nc2ccc(C(=O)c3ccccc3)cc2)n(C)n1	i	i	i	i	i	9	/	/	/	/
Cn1c(=O)[nH]c(=O)c2c1nc(N1CCNCC1)n2Cc1ccccc1Cl	10*	i	i	i	i	-2	i	i	i	i
N#Cc1c(/N=C/C=C/c2ccccc2)sc2c1CCCC2	8*	i	i	i	i	-84	i	i	i	i
O=C(Nc1ccc(Cl)cc1)C1C2CCC3C(CCC21)C3(Cl)Cl (stereo not drawn)	/	/	/	/	/	-14	/	/	/	/
CC1CCC2(CC1)C(Nc1cccc(Cl)c1)=NC(=S)N2CC#N (stereo not drawn)	8.3*	i	i	i	i	12	i	i	i	i
CCC(=O)N(c1ccc(C(=O)O)cc1)c1nc(-c2ccc(OC)cc2)c(C)s1	6.5*	i	i	i	i	-7	i	i	i	i
COc1cc(C(C)=O)ccc1OCC(=O)OCCCOC(=O)COc1ccc(C(C)=O)cc1OC	i	i	i	i	i	24	/	/	/	/
CC(C)Nc1nc(NC(C)(C)C)nc(Oc2ccc(=O)n(C)n2)n1	28*	i	i	i	i	3	i	i	i	i
SMILES	MrgX1 allo act	RGS4 act	MrgX1 antag	RGS4 block	MrgX1 ag	PHOSPHO1 inh	MrgX1 allo conf	HEK293 Ca flux	HEK293 Ca counter	HEK293 Ca cntr2	others
COc1cc(OC)c(C2SCCCS2)cc1OC	13*	i	i	i	i	-7	6.3%*	i	i	i
CC(C)(C)c1ccc(-c2noc(-c3ccc4c(c3)CCO4)n2)cc1	7.4*	i	-5*	i	i	13	i	i	i	i	MrgX1 ant reconf=i
OCCC1CN(Cc2nc(-c3ccccc3)cs2)CCN1Cc1ccc(F)cc1 (stereo not drawn)	i	i	i	i	i	-19	/	/	/	/
CC(C)CNCC1OCc2ccccc2CO1	i	i	i	i	i	8	/	/	/	/
Fc1ccc(Nc2ncnc3sc4c(c23)CCC4)cc1	6.9*	i	i	i	i	6	i	i	i	i
C[C@@H]1NC(=O)[C@H](CCCN=C(N)N)NC(=O)c2cc([N+](=O)[O-])cc(I)c2OCC[C@@H](C(N)=O)NC1=O	/	/	/	/	/	-9	/	/	/	/
CCN1CC2=C(OC(N)=C(C#N)C2c2ccccc2)/C(=C\c2ccccc2)C1 (stereo not drawn)	22*	i	i	i	i	-20	i	i	i	i
CN(C)CCCN(C(=O)c1ccco1)c1nc2ccc(Br)cc2s1	6.5*	i	i	i	i	-2	i	i	i	i
O=[N+]([O-])c1ccc(N/N=C/c2ccc(OCc3cccc4ccccc34)cc2)nc1	i	i	i	i	i	-5	/	/	/	/
CCN1CCN(CCNC(=O)c2ccc3c(c2)N(Cc2ccc(F)cc2)C(=O)/C(=C/c2ccccc2)S3)CC1	21*	i	-16*	i	i	-19	i	i	i	i	MrgX1 ant reconf=66%*
Clc1cccc2c1Sc1ccccc1CC2N1CCNCC1 (stereo not drawn)	14*	i	i	i	i	-18	i	i	i	i
NC1=NC[C@H](Cc2ccc(O)cc2)N1CCc1cccc2ccccc12	9.6*	i	-12*	i	i	22	i	i	i	i	MrgX1 ant reconf=i
